# Rows were chosen to be rich in hits. Some 3% of all compounds tested hit in one or more screens of this group.
# H9c2 protect – cardioprotection against H2O2-induced cell death, primary screen, uHTS, H9c2 cells, ATPLite luminescence; H9c2 cardiomyocytes, H2O2 injury protection, 2 h; protection from H2O2 cell death, % at 20 µM; 360,000 compounds, 0.63% hits; AID 588492, 2011;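 active means compounds giving at least 50% protection of heart cells from peroxide-induced death in the single-dose screen, raw or plate-pattern-corrected value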;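 further: 0% = DMSO wells with peroxide and 100% = DMSO wells without peroxide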
# Myeloid diff MLP – induction of myeloid progenitor differentiation, primary screen, cell-based, flow cytometry, MLPCN library; ER-HoxA9 myeloid progenitors, lysozyme-GFP differentiation; calls only at 10 µM; 360,000 compounds, 1% hits; AID 624256, 2012;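 active means normalized GFP-positive differentiation at or above the plate's own cutoff, the solvent-only control mean plus 3 SD; inconclusive means no clear call, values can overlap the other calls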;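 further: cells exposed to compound for four days before flow analysis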
# HNF4A DNA FP – change in binding of human HNF4A to DNA, primary screen, biochemical, fluorescence polarization, FITC-DNA; Hepatocyte nuclear factor 4-alpha (Homo sapiens), P41235; 1 h; activity change, % at 10 µM; 360,000 compounds, 0.3% hits; AID 1224865, 2016; in the data active means activity change above about 30%, passing the limit was not always enough
# SENP1 inh – human SENP1 catalytic domain inhibitors, primary screen, biochemical, FRET, uHTS. Sentrin-specific protease 1 (Homo sapiens), Q9P0U3. recombinant SENP1 catalytic domain, CyPet-SUMO1-YPet FRET cleavage. inhibition, % at 10 µM. 360,000 compounds, 0.21% hits. AID 624204, 2012;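 active means inhibition at least 30% at 10 µM, raw YFP signal under a set limit, fluorescence ratio 0.5 to 1.5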;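 further: 0% = enzyme with DMSO and 100% = no enzyme wells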
# Target sequence (Q9P0U3 419-644 limits assumed): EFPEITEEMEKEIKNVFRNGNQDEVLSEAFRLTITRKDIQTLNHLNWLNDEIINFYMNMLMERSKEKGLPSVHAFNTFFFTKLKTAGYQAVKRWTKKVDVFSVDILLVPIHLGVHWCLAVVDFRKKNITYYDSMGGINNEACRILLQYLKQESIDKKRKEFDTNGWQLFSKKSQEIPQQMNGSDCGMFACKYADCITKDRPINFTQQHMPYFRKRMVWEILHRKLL
#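 Test system: recombinant human SENP1 catalytic domain, His6-tagged / Medium: pH 8 Tris buffer with EDTA, NaCl, BME, BSA, NP40, catalase / Also added: SUMO1 FRET substrate flanked by Cypet and Ypet, 25 nM / Times: 50 min reaction at room temperature / Signal: FRET, CFP and YFP emission / Control set: no-enzyme low control and enzyme-plus-DMSO high control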
# Pemphigus Ab inh – inhibitors of pemphigus antibody binding to DSG3, primary screen, biochemical, bead-based, flow cytometry, scFv-GFP; AID 588358, 2011; binding (percent of control), % at 10 µM; DSG3-coupled beads, scFv-anti-DSG3-GFP binding; stronger effect = lower value; Desmoglein-3 (Homo sapiens), P32926; 310,000 compounds, 0.48% hits;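 active means binding more than 3 SD below its plate's average and above zero; inconclusive means below that plate limit but binding exactly zero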
# Granule exo inh – LAMP-1 surface exposure blockers, TALL-104 cells – cell-based, flow cytometry, MLPCN library, primary screen; inhibition, % at 10 µM; TALL-104 LAMP-1 surface exposure; cells stimulated with thapsigargin and PMA; 360,000 compounds, 0.66% hits;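 active means inhibition above about 55%, limit read from the data; inconclusive means no clear call, values can overlap the other calls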
# Numbers without * were called inactive; i = inactive; ? = inconclusive; . = no result shown; + = active, no number.
SMILES,H9c2 protect,Myeloid diff MLP,HNF4A DNA FP,SENP1 inh,Pemphigus Ab inh,Granule exo inh
Cc1ccc(NC(=O)CSc2nnc(-c3ccco3)n2N)cc1F,-4,+,3,1,102,-2
CCN1CCN(c2nc3ccccc3nc2C(C#N)S(=O)(=O)c2ccc(C)cc2)CC1 (centres undefined),5,i,2,-24,98,10
Cc1cc(C)c2ccc(NN)nc2c1O,79*,i,0,6,.,-3
CCOC(=O)N1CCN(C(=O)CSc2nc3c(cnn3-c3ccc(C)cc3)c(=O)[nH]2)CC1,51*,i,1,0,108,-2
COc1ccc(Cl)c2sc(N(CCN(C)C)C(=O)c3ccc4c(c3)OCCO4)nc12,-10,i,2,0,94,19
CN(c1ccccc1)c1ccc(/C=N/N2CCOCC2)cc1,-9,i,5,0,96,1
COCCCn1c(C(=O)Nc2ccc3c(c2)OCO3)cc2c(=O)n3cccc(C)c3nc21,-24,i,29,-29,102,2
CCc1nc2ccc(C(=O)NCc3cccs3)cn2c1N(C)Cc1nccs1,48*,i,4,0,.,-3
O=Cc1ccc(N2CCCC2)c([N+](=O)[O-])c1,5,i,1,0,100,-2
Cc1ccnc(NC(=O)COc2ccc3c(c2)CCC3)c1,-23,i,-1,1,95,-2
CC1(c2nnc(-c3ccc(Cl)cc3)o2)CC(c2ccc(Cl)cc2)=NO1 (centres undefined),-13,i,-2,2,99,-8
O=C(O)C1CCCCC1C(=O)NCCCn1ccnc1 (centres undefined),0,i,-3,2,98,-4
CN(C)c1ccc(/C=N/NC(=O)c2nnn(-c3nonc3N)c2COc2ccc(F)cc2)cc1,13,i,-5,-39,77*,1
CC(=O)c1ccc(OCC(O)CN(C)CCOc2ccc(Br)cc2)cc1 (centres undefined),-5,+,-3,1,?,8
FC(F)(F)c1ccc(N2CCOCC2)c(Nc2nc3ccccc3n3cnnc23)c1,5,i,30*,-31,104,4
CCOc1ccc(/C=N/n2c(C)nc3ccccc3c2=O)cc1,-4,i,-3,-1,68*,-9
COc1ccc(-c2n[nH]c(C)c2-c2cscn2)c(O)c1,-7,i,-2,3,99,1
Cc1cc(=O)[nH]c(N=N/C(=N/Nc2ccc(O)cc2)c2ccccc2)n1,49,i,0,48*,100,-3
Cc1c(C(=O)Nc2ccc(-c3nnc4n3CCCCC4)cc2)oc2c1ccc1ccccc12,52*,i,-5,-1,81,5
CC(C)C(=O)c1cc2c(cc1NC(=O)c1ccccc1)OCCO2,-2,i,0,0,100,3
COc1ccccc1Nc1nn2c(=O)c3ccc(C(=O)N4CCCCC4)cc3nc2s1,47,i,-1,2,94,9
NC(=O)c1nsc(C(=O)N(Cc2ccco2)C(C(=O)NCc2ccccc2)c2ccc(O)cc2)c1N (centres undefined),58*,i,-1,-8,106,4
COc1ccc(CNC(=O)c2ccc(Cn3nc(C)c([N+](=O)[O-])c3C)o2)cc1,87*,i,-3,3,96,0
CS(=O)(=O)c1cccc(-c2csc(N3CCC(C(N)=O)CC3)n2)c1,-10,i,-2,2,89,-3
Cc1cccc(OCCn2nc(C(=O)O)c3ccccc3c2=O)c1,73*,i,2,0,107,0
SMILES,H9c2 protect,Myeloid diff MLP,HNF4A DNA FP,SENP1 inh,Pemphigus Ab inh,Granule exo inh
Cc1c2c(cc3c1[nH]c1ccccc13)C=NCC2,3,+,64*,-17,344,-2
O=C(NCc1cccc(C(F)(F)F)c1)c1ccc2nc([C@H]3C[C@H](O)[C@@H](CO)O3)[nH]c2c1,-2,i,1,3,.,-5
CCOC(=O)C1=C(CSc2nc(CC)c(C)cc2C#N)OC(N)=C(C#N)C1c1ccc(OC)cc1 (centres undefined),2,+,6,-23,.,1
CSc1ccccc1OCc1cc(C(=O)NCCC2=CCCCC2)no1,0,i,1,-3,25*,1
Cc1cc(C(=O)Nc2ccccc2C(=O)O)ccc1NC(=O)COc1cccc(C)c1C,4,i,4,0,116,0
Oc1ccc(/C=N/N2CCCCC2)cc1O,69*,i,1,1,97,-8
CCc1cc(/C(Cc2ccccn2)=N\O)c(O)cc1O,-10,+,0,2,98,2
N#CC1CC(c2ccc([N+](=O)[O-])cc2)=NN1c1ccc([N+](=O)[O-])cc1 (centres undefined),0,+,87,-33,89,0
Cc1ccc(/C=C/S(=O)(=O)NCc2ccc(F)cc2)cc1,-4,i,-1,2,151,0
CCCN1C(=O)c2cc(C(=O)Nc3ccc(OC)cc3OC)ccc2C1Nc1ccc(OC)cc1OC (centres undefined),8,i,-64,2,85,?
CCOC(=O)CSc1nnc(CNC(=O)c2ccc([N+](=O)[O-])cc2)n1C,2,i,-4,-1,92,0
CC(=O)Oc1c(C)c(=O)n(C)c2ccccc12,5,i,-3,2,85,-1
O=C(Nc1ccccc1)c1oc2ccccc2c1NC(=O)C1CC1,3,i,61*,2,101,-4
CN1CCCN(C(=O)Cc2c(Cl)cccc2Cl)c2nc3ccccc3nc21,1,+,5,-68,96,1
Cc1nc2ccccc2c(=O)n1/N=C/c1cc(Br)ccc1O,54*,i,3,-23,?,22
